Active and inactive are the calls of the source. The rule behind the calls is not given here.

Data on 7 molecules can be found in ChEMBL document CHEMBL4041524, “Synthesis and Characterization of a Novel γ-Aminobutyric Acid Type A (GABAA) Receptor Ligand That Combines Outstanding Metabolic Stability, Pharmacokinetics, and Anxiolytic Efficacy” (J Med Chem, 2016).

For data set [1], the target named is T1, GABA-A receptor; alpha-3/beta-3/gamma-2 (Homo sapiens, UniProt P18507+P28472+P34903).
T1 sequence (P18507 whole entry): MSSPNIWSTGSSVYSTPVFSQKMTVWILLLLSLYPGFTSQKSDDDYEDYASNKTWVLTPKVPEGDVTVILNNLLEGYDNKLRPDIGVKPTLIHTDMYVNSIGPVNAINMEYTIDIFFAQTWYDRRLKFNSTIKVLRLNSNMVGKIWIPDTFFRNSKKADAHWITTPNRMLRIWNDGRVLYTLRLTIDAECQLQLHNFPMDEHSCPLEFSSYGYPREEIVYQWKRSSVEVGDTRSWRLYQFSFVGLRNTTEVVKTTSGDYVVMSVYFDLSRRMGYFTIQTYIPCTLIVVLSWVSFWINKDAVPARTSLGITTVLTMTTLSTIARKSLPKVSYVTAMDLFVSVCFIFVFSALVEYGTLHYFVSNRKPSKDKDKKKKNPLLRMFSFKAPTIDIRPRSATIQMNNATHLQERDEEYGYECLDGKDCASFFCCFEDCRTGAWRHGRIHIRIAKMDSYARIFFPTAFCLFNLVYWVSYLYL
T1 sequence (P28472 whole entry): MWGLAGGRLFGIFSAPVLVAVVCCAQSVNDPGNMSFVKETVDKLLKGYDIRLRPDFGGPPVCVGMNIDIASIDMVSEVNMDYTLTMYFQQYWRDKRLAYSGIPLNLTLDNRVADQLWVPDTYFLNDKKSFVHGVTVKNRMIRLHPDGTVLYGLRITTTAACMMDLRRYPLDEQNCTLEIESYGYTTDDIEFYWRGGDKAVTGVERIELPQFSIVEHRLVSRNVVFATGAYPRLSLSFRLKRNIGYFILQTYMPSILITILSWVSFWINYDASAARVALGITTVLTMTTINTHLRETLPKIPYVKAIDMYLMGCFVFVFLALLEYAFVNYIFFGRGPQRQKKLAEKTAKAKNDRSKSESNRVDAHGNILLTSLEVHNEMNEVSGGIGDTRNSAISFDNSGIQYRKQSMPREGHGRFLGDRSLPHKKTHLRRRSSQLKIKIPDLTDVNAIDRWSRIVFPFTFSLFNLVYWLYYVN
T1 sequence (P34903 whole entry): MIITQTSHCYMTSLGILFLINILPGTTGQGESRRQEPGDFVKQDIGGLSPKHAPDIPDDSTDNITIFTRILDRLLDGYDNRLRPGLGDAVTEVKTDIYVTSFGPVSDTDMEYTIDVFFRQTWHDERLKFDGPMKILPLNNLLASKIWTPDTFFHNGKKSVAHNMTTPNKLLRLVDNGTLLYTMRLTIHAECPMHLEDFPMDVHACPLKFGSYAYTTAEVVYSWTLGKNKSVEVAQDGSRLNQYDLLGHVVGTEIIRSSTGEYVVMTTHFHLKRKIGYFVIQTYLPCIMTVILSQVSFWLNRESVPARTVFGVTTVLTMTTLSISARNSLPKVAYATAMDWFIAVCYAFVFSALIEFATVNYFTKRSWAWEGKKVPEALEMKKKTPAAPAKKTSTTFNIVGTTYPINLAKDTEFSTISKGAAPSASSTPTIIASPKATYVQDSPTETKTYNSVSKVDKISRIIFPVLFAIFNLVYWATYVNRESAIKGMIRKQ
As to the kind of experiment: Binding affinity to human GABAA alpha3beta3gamma2 receptor expressed in HEK293 cells assessed as GABA-induced membrane potential change preincubated for 3 mins followed by addition of GABA measured after 3 mins by FLIPR assay. The data set is classed as cell-based. In outline:
(§1)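 Stably transfected HEK293T cells expressing α1β3γ2 (n = 2) or α3β3γ2 (n = 1) GABAARs. Membrane potential was read as fluorescence changes on a FLIPR Tetra, and EC50 was derived.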

The test system of data set [2] is Liver. As to the kind of experiment: Metabolic stability in human liver microsomes assessed as compound remaining at 4 uM measured after 30 mins in presence of NADPH by LC-MS/MS analysis. The data set is classed as ADME, microsome. As to conditions: 0.5 h. In outline:
(§2)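 Human, mouse or rat liver microsomes were incubated with compound at 4 μM final for 30 min at 37 °C (n = 1). Percent of parent remaining was quantified by LC-MS/MS.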
For orientation: Microsomes from liver hold many membrane-bound enzymes, among them those of drug oxidation.

Data set [3] has as its system Liver. The data set can be described thus: Metabolic stability in mouse liver microsomes assessed as compound remaining at 4 uM measured after 30 mins in presence of NADPH by LC-MS/MS analysis. Format: ADME, microsome. As to conditions: 0.5 h. The procedure, abridged: as §2
In data set [4] the test system is Liver. The data set can be described thus: Metabolic stability in rat liver microsomes assessed as compound remaining at 4 uM measured after 30 mins in presence of NADPH by LC-MS/MS analysis. Format: ADME, microsome. As to conditions: 0.5 h. The procedure, abridged:
as §2

In data set [5] the target is T2, GABA-A receptor; alpha-1/beta-3/gamma-2 (Homo sapiens, UniProt P14867+P18507+P28472).
T2 sequence (P14867 whole entry): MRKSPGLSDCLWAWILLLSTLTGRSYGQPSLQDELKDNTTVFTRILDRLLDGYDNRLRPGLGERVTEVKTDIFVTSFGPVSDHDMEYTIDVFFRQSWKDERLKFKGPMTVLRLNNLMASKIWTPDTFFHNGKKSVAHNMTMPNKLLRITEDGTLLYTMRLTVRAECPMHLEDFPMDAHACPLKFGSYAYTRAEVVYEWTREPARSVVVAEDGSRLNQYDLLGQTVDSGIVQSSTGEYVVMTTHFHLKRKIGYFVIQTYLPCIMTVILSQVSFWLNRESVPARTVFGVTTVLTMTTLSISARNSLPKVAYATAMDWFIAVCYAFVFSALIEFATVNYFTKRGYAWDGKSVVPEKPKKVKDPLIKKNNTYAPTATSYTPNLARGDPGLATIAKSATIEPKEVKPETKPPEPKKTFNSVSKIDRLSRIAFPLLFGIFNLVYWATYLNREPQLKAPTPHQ
T2 sequence (P18507 whole entry): T1 sequence (P18507 whole entry)
T2 sequence (P28472 whole entry): T1 sequence (P28472 whole entry)
As to the kind of experiment: Binding affinity to human GABAA alpha1beta3gamma2 receptor expressed in HEK293 cells assessed as GABA-induced membrane potential change preincubated for 3 mins followed by addition of GABA measured after 3 mins by FLIPR assay. The data set is classed as cell-based. The procedure, abridged: as §1

Data set [6] concerns Mus musculus. The data set can be described thus: Toxicity in Swiss mouse assessed as change in motor coordination by measuring number of falls from the rotating rod at 30 mg/kg, ip administered 30 mins prior to testing measured for 2 mins by rotarod test relative to control. The data set is classed as organism-based. The settings on record: in vivo. In outline:
(§3)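 The same mice used for marble burying were placed on a rotarod at 4 r.p.m. for 2 min. No fall was scored success, one fall partial, and two falls failure.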
A general note: The rotarod test checks motor coordination on a turning rod.

Data set [7] can be described thus: Cytotoxicity against HEK293T cells assessed as viable cells measured after 18 hrs by CellTiter-Glo assay. Format: cell-based, HEK-293T. As to conditions: human, read-out: LD50. In outline:
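HEK293T cells were exposed to compound for 18 h (n = 4). Viable cells were quantified with CellTiter-Glo, and LD50 was derived.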
In general terms: Cellular ATP, detected with luciferase, serves as a proxy for viable cell number.

For data set [8], the system named is Mus musculus. As to the kind of experiment: Anxiolytic-like activity in Swiss Webster mouse marble burying model of anxiety assessed as suppression of marble burying activity at 30 mg/kg, ip administered 30 mins prior to test relative to vehicle-control. Format: functional, organism-based. The procedure, abridged:
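Male NIH Swiss Webster mice (n = 10) received vehicle or compound at 10 or 30 mg/kg i.p. 30 min before marble burying testing. Sedation-like behaviour was noted by observation. Analysis was ANOVA with Dunnett's test vs vehicle.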

Data set [9] concerns Mus musculus. The data set can be described thus: Toxicity in Swiss mouse assessed as change in motor coordination by measuring number of falls from the rotating rod at 10 mg/kg, ip administered 30 mins prior to testing measured for 2 mins by rotarod test relative to control. Format: organism-based. The settings on record: in vivo. In outline: as §3
Data set [10] can be described thus: Total plasma concentration in Sprague-Dawley rat at 10 mg/kg, po measured after 15 mins by LC-MS/MS analysis. The data set is classed as ADME, organism-based. The procedure, abridged: (§4)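 Sprague-Dawley rats (n = 3 per time point) were given 10 mg/kg p.o. Total plasma concentrations were taken at 15, 30, 60 and 120 min. Brain levels of the dosed ligand and of the carboxylic acid metabolite were taken at 60 or 120 min.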

The nature of data set [11]: Total plasma concentration in Sprague-Dawley rat at 10 mg/kg, po measured after 30 mins by LC-MS/MS analysis. The data set is classed as ADME, organism-based. In outline: as §4
Data set [12] can be described thus: Total plasma concentration in Sprague-Dawley rat at 10 mg/kg, po measured after 60 mins by LC-MS/MS analysis. Format: ADME, organism-based. The procedure, abridged:
as §4

Data set [13] can be described thus: Total plasma concentration in Sprague-Dawley rat at 10 mg/kg, po measured after 120 mins by LC-MS/MS analysis. Format: ADME, organism-based. In outline: as §4
The nature of data set [14]: Drug uptake in Sprague-Dawley rat brain at 10 mg/kg, po measured after 120 mins by LC-MS/MS analysis. Format: ADME, organism-based. The settings on record: read-out: Drug uptake. The procedure, abridged:
as §4

The test system of another data set is Brain. As to the kind of experiment: Drug metabolism in Sprague-Dawley rat brain assessed as (E)-8-ethynyl-6-(pyridin-2-yl)-4H-benzo[f]imidazo[1,5-a][1,4]diazepine-3-carboxylic acid formation at 10 mg/kg, po measured after 120 mins by LC-MS/MS analysis. The data set is classed as ADME, organism-based. The settings on record: in vivo, 2 h. The procedure, abridged: as §4

What is called EC50 is the concentration at which the effect is half-maximal. On to `C#Cc1ccc2c(c1)C(c1ccccc1F)=NCc1c(C(=O)OCC)ncn1-2`, for which the EC50 in data set [1] was 0.029 µM; in data set [5], greater than 20 µM. In addition, the Stability in the data set on Liver [2] was determined as 6.1%; with Liver [3] it was 6.1%; in the data set on Liver [4] it was 0.5%. Also, in the data set on Mus musculus [6], the Activity entry is “Toxic”.
For `C#Cc1ccc2c(c1)C(c1ccccc1)=NCc1c(-c3cnco3)ncn1-2`, the EC50 in data set [1] is 0.321 µM; in data set [5], greater than 20 µM. The values for the Stability in the data set on Liver [2], with Liver [3] and with Liver [4] were 74%, 73% and 72%, respectively. Further, the CC50 at 18 h in [7] turned out to be 66.8 µM. Also, in the data set with Mus musculus [8], the result was Active. Further, the Activity result in the data set on Mus musculus [9] and with Mus musculus [6] was “Toxic” in each case.
Take `C#Cc1ccc2c(c1)C(c1ccccc1F)=NCc1c(-c3cnco3)ncn1-2`: the half-maximal effective concentration (EC50) was 0.011 µM in data set [1] and greater than 20 µM in data set [5]. Also, the Stability worked out at 78% in the data set on Liver [2], 78% in the data set with Liver [3] and 68% in the data set with Liver [4]. The CC50 at 18 h in data set [7] came out at 61.5 µM. The outcome with Mus musculus [8] was Active. The Activity result is reported as “Non-Toxic” in the data set on Mus musculus [9] and “Toxic” in the data set on Mus musculus [6].
On to `C#Cc1ccc2c(c1)C(c1ccccc1)=NCc1c(C(=O)OCC)ncn1-2`, for which the Stability in the data set on Liver [2] amounted to 35%; in the data set on Liver [3] it was 6.3%; in the data set with Liver [4], 36%. Moreover, the Activity entry in the data set on Mus musculus [6] was “Toxic”.
As to `C#Cc1ccc2c(c1)C(c1ccccn1)=NCc1c(-c3nc(C)no3)ncn1-2`, the EC50 was 5.15 µM in data set [1] and greater than 20 µM in data set [5]. The Stability in the data set with Liver [2] amounted to 81%; in the data set on Liver [3], 85%; with Liver [4] it was 93%. For the same molecule, in data set [7], the CC50 at 18 h is greater than 100 µM. For the same molecule, the outcome in the data set with Mus musculus [8] was Active. The Activity result with Mus musculus [9] is on record as “Non-Toxic”; in the data set with Mus musculus [6], “Toxic”.
As for `C#Cc1ccc2c(c1)C(c1ccccn1)=NCc1c(C(=O)O)ncn1-2`, the EC50 in data set [1] is 0.47 µM; in data set [5] it was greater than 20 µM. For the same molecule, the Stability with Liver [2] stood at 96%; with Liver [3] it was 93%; with Liver [4], 99%. Further, the concentration at 0.25 h in data set [10] turned out to be 248 nM. The same molecule displayed a concentration at 0.5 h in data set [11] of 293 nM. Moreover, the concentration at 1 h in [12] came to 161 nM. The concentration at 2 h in data set [13] is 37.5 nM; in [14], less than 12.2 nM. Moreover, the Drug metabolism in the data set with Brain was less than 12.2 nM. Also, in the data set on Mus musculus [6], the Activity result is “Toxic”.
For the molecule `[2H]C([2H])(C)OC(=O)c1ncn2c1CN=C(c1ccccn1)c1cc(C#C)ccc1-2`, the Stability with Liver [2] was 95%; with Liver [3], 63%; in the data set on Liver [4], 77%. Moreover, the concentration at 0.25 h in [10] is less than 12.2 nM. The concentration at 0.5 h in [11] is less than 12.2 nM. Further, the concentration at 1 h in data set [12] was less than 12.2 nM. For the same molecule, the concentration at 2 h in data set [13] and in [14] was less than 12.2 nM throughout. The Drug metabolism in the data set with Brain is reported as less than 12.2 nM. Moreover, the Activity entry in the data set on Mus musculus [6] is “Toxic”.
